Results reported in ChEMBL document CHEMBL1142420, “Synthesis and DNA-cleaving activity of lactenediynes conjugated with DNA-complexing moieties” (2008).
One block for each molecule: values may come before it. Active and inactive are the calls of the source. The calls are words filed in the database; no cut-off is given here.

Assays:
Escherichia coli [1] = assay: Induction of plasmid pBR322 DNA cleavage at 1 mM after 24 hrs by gel electrophoresis
Outline: (§1)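 Supercoiled pBR322 (90% form I) diluted to 50 µg/mL (75 µM/bp) in pH 7.5 Tris 40 mM/EDTA 4 mM. Incubated 24 h at 37 °C, then run on agarose gel with ethidium bromide and viewed at 302 nm. Form I versus II+III quantified by densitometry after subtracting form II present in the control.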

Escherichia coli [2] = assay: Induction of plasmid pBR322 DNA cleavage assessed as concentration required to cleave 50% of DNA after 24 hrs by gel electrophoresis; outline: as §1

CS50 (Escherichia coli [2]): 80 µM
Structure (SMILES): CC(C)(C)OC(=O)N1C(=O)[C@@H]2CC#C/C=C\C#C[C@@H](OC(=O)CCc3cccc4ccccc34)[C@H]21

CS50 (Escherichia coli [2]): 150 µM
Structure (SMILES): CC(C)(C)OC(=O)N1C(=O)[C@@H]2CC#C/C=C\C#C[C@@H](OC(=O)CCc3ccc4ccccc4c3)[C@H]21

CS50 (Escherichia coli [2]): 200 µM
Structure (SMILES): CC(=O)O[C@@H]1C#C/C=C\C#CC[C@H]2C(=O)N(C(=O)Nc3ccc4ccccc4c3)[C@H]12

CS50 (Escherichia coli [2]): 70 µM
Structure (SMILES): CC(=O)O[C@@H]1C#C/C=C\C#CC[C@H]2C(=O)N(C(=O)NCc3ccccc3)[C@H]12

CS50 (Escherichia coli [2]): 80 µM
Structure (SMILES): CC(C)(C)OC(=O)N1C(=O)[C@@H]2CC#C/C=C\C#C[C@@H](OC(=O)Cc3cccc4ccccc34)[C@H]21

CS50 (Escherichia coli [2]): 30 µM
Structure (SMILES): CC(=O)O[C@H]1C#C/C=C\C#CC[C@H]2C(=O)N(C(=O)OC(C)(C)C)[C@H]12

More lines, now with the values behind:

Structure (SMILES): CON1C(=O)[C@@H]2CC#C/C=C\C#CC(C)[C@H]21 (stereo partly drawn)
Activity (Escherichia coli [1]): inactive

Structure (SMILES): CC(=O)O[C@@H]1C#C/C=C\C#CC[C@H]2C(=O)N(C(=O)Nc3cccc4ccccc34)[C@H]12
CS50 (Escherichia coli [2]): 25 µM

Structure (SMILES): CC(=O)Nc1cc(C(=O)Nc2cc(C(=O)N(C)CCCCCNC(=O)N3C(=O)[C@@H]4CC#C/C=C\C#C[C@@H](OC(C)=O)[C@H]43)n(C)c2)n(C)c1
CS50 (Escherichia coli [2]): 35 µM

Structure (SMILES): CC(=O)O[C@@H]1C#C/C=C\C#CC[C@H]2C(=O)N(C(=O)NCCCCCN(C)C(=O)Cc3cccc4ccccc34)[C@H]12
CS50 (Escherichia coli [2]): 25 µM

Structure (SMILES): CC(=O)O[C@@H]1C#C/C=C\C#CC[C@H]2C(=O)N(C(=O)NCc3cccc4ccccc34)[C@H]12
CS50 (Escherichia coli [2]): 25 µM

Structure (SMILES): CC[C@@]1(O)C(=O)OCc2c1cc1n(c2=O)Cc2c-1nc1ccccc1c2/C=N/OCCNC(=O)CCNC(=O)N1C(=O)[C@@H]2CC#C/C=C\C#C[C@@H](OC(C)=O)[C@H]21
CS50 (Escherichia coli [2]): 10 µM

Structure (SMILES): CC(=O)O[C@@H]1C#C/C=C\C#CC[C@H]2C(=O)N(C(=O)NCCC(=O)NCc3ccccc3)[C@H]12
CS50 (Escherichia coli [2]): 25 µM

Structure (SMILES): CC(=O)O[C@@H]1C#C/C=C\C#CC[C@H]2C(=O)N(C(=O)NCCc3ccc4ccccc4c3)[C@H]12
CS50 (Escherichia coli [2]): 150 µM

Structure (SMILES): CC(=O)O[C@H]1C#C/C=C\C#CC[C@H]2C(=O)N(C(=O)NCc3cccc4ccccc34)[C@H]12
CS50 (Escherichia coli [2]): 25 µM

Structure (SMILES): CC(=O)O[C@@H]1C#C/C=C\C#CC[C@H]2C(=O)N(C(=O)NCCc3cccc4ccccc34)[C@H]12
CS50 (Escherichia coli [2]): 40 µM

Structure (SMILES): CCCCNC(=O)c1cc(NC(=O)c2cc(NC(=O)CCNC(=O)N3C(=O)[C@@H]4CC#C/C=C\C#C[C@@H](OC(C)=O)[C@H]43)n(C)c2)n(C)c1
CS50 (Escherichia coli [2]): 15 µM

Structure (SMILES): CC(=O)O[C@@H]1C#C/C=C\C#CC[C@H]2C(=O)N(C(=O)NCc3ccc4ccccc4c3)[C@H]12
CS50 (Escherichia coli [2]): 70 µM
